Experimental data as given in ChEMBL document CHEMBL4385671, “Discovery of small molecule inhibitors of human uridine-cytidine kinase 2 by high-throughput screening” (Bioorg Med Chem Lett, 2019).
The source made the active and inactive calls.

Legend:
[1] = target: T1, Uridine-cytidine kinase 2 (Homo sapiens, UniProt Q9BZX2); test: Inhibition of C-terminally His6-tagged human UCK2 expressed in Escherichia coli BL21(DE3) cells incubated for 15 mins before ATP addition and measured after 60 mins by ADP-Glo kinase assay based HTS assay
T1 sequence (Q9BZX2 whole entry): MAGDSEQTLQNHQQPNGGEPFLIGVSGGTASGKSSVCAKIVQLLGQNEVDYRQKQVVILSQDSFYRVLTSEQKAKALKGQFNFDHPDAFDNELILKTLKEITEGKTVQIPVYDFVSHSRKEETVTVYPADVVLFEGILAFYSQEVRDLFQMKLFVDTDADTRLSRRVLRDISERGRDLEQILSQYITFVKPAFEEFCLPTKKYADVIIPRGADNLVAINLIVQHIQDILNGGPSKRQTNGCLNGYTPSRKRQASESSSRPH
How it was run: (§1)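 His6-tagged UCK2 (C-terminal tag), purified by Ni-NTA then ion exchange; UCK2 phosphorylates uridine with ATP and ADP-Glo measures the ADP formed, after depleting leftover ATP, as luciferase luminescence. Run in 1536-well format with 0.5 mg/mL BSA, DMSO up to 3%. Primary screen at 33 μM with hit cut-off of 3 SD of the negative control. Confirmation used 8 half-log concentrations, 0.05–167 µM.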

[2] = target: T2, Uridine-cytidine kinase 2 (Homo sapiens) (UniProt Q9BZX2); test: Inhibition of UCK2 in human K562 cells assessed as inhibition of uridine salvage at 50 uM incubated for 24 hrs by 5-ethynyl-uridine incorporation assay; assay type: cell-based
T2 sequence (whole entry): T1 sequence (Q9BZX2 whole entry)
How it was run: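 K562 cells were given compound at 50 µM with 50 µM 5-ethynyl-uridine (5-EU). 5-EU incorporated into cellular RNA was quantified by click chemistry with a fluorescent probe. Dipyridamole at 20 µM served as control.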

[3] = target: Dihydroorotate dehydrogenase (quinone), mitochondrial (Homo sapiens) (UniProt Q02127); test: Inhibition of DHODH in human K562 cells assessed as increase in uridine salvage at 200 nM incubated for 24 hrs by 5-ethynyl-uridine incorporation assay; assay type: cell-based
[4] = target: T1, Uridine-cytidine kinase 2; test: Inhibition of C-terminally His6-tagged human UCK2 expressed in Escherichia coli BL21(DE3) cells incubated for 15 mins before ATP addition and measured after 60 mins by ADP-Glo kinase assay; how it was run: as §1
[5] = target: T1, Uridine-cytidine kinase 2; test: Non-competitive inhibition of C-terminally His6-tagged human UCK2 expressed in Escherichia coli BL21(DE3) cells using phosphoenolpyruvate, NADH and varying uridine level by spectrophotometry based pyruvate kinase and lactate dehydrogenase coupled enzyme assay
How it was run: (§2)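 Continuous coupled assay of purified C-terminally His6-tagged UCK2. Substrate titration was done with either uridine or ATP varied, at inhibitor 0, 0.5, 1.5 or 4.5 µM. Ki was derived from kinetic analysis of these titrations.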

[6] = target: T1, Uridine-cytidine kinase 2; test: Non-competitive inhibition of C-terminally His6-tagged human UCK2 expressed in Escherichia coli BL21(DE3) cells using uridine, phosphoenolpyruvate, NADH and varying ATP level by spectrophotometry based pyruvate kinase and lactate dehydrogenase coupled enzyme assay; how it was run: as §2
[7] = target: T3, UMP-CMP kinase (Homo sapiens) (UniProt P30085); test: Inhibition of CMPK1 (unknown origin) by ADP-Glo kinase assay
T3 sequence (whole entry): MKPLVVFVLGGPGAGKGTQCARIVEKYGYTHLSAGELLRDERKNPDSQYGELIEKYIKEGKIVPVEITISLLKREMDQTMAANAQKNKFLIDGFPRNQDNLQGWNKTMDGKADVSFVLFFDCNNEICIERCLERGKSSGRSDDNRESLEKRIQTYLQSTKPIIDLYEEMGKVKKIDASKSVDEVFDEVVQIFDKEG

Chain of Dihydroorotate dehydrogenase (quinone), mitochondrial (Homo sapiens) (Q02127 whole entry): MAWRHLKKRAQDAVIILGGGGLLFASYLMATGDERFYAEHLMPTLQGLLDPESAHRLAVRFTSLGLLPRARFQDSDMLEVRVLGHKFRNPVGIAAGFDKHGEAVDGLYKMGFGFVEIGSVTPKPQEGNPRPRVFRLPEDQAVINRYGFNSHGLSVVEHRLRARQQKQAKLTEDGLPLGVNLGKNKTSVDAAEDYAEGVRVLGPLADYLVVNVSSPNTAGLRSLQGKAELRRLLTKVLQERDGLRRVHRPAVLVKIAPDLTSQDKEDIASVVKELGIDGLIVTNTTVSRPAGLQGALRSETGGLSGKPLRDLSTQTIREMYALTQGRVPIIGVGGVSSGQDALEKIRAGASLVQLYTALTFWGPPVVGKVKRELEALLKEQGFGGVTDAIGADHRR

SMILES | IC50 [1] [µM] | inhibition [2] | IC50 ([4]; read-out: IC50) [µM] | also measured
CC(C)(C)c1ccc(-c2nc(SCC(=O)Nc3ccc(Cl)cc3)[nH]c(=O)c2C#N)cc1 | 138 | – | – | –
Cc1ccccc1NC(=O)CSCn1[nH]nc2c(=O)nc(Cc3ccc(F)cc3)nc1-2 | – | 26.3% | – | –
O=C(N[C@@H]1CCCc2c1[nH]c1ccc(Cl)cc21)c1ccccn1 | – | – | – | inhibition [3]: Active
COc1cccc2c1Oc1nc(-c3ccc(C)cc3)nc(SCC(=O)Nc3cccc(C(=O)O)c3)c1C2 | – | 14.9% | 11.8 | –
O=C(CSc1nc2n(-c3ccc(F)cc3)[nH]cc-2c(=O)n1)Nc1ccc(Br)cc1 | 9.2 | 31.3% | 16.4 to 16.6 | Ki [5]: 13 µM; Ki [6]: 12 µM
Cc1ccc(-c2nc3c(c(SCC(=O)Nc4cccc(C(=O)O)c4)n2)Cc2cccc(C)c2O3)cc1 | 52 | 51.7% | 3.8 | Ki [5]: 3.5 µM; Ki [6]: 1 µM
Cc1ccc(-c2nc3c(c(SCC(=O)Nc4ccccc4)n2)Cc2cccc(C)c2O3)cc1 | – | inactive | 26.8 | –
COc1ccccc1NC(=O)CSc1nc(-c2ccc(C(C)(C)C)cc2)c(C#N)c(=O)[nH]1 | 80 | – | – | –
COc1cccc(NC(=O)CSCn2[nH]nc3c(=O)nc(Cc4ccc(F)cc4)nc2-3)c1 | – | – | – | IC50 [4]: Not Active
O=C(CSc1nc(-c2ccc(O)cc2)nc2c1Cc1ccccc1O2)Nc1cccc(C(=O)O)c1 | 166 | – | – | –
O=C(CSCn1[nH]nc2c(=O)nc(Cc3ccc(F)cc3)nc1-2)Nc1ccc(F)cc1 | – | – | – | IC50 [4]: Not Active
Cc1cccc2c1Oc1nc(-c3ccccc3)nc(SCC(=O)Nc3cccc(C(=O)O)c3)c1C2 | – | 49.6% | 4.7 | –
O=C(CSc1nc(-c2ccc(F)cc2)nc2c1Cc1ccccc1O2)Nc1cccc(C(=O)O)c1 | 166 | – | – | –
Cc1cc(C)cc(NC(=O)CSCn2[nH]nc3c(=O)nc(Cc4ccc(F)cc4)nc2-3)c1 | 18.9 | 41.5% | 48 | Ki [5]: 50 µM; inhibition [7]: inactive; Ki [6]: 31 µM
